What was measured:
Cytochrome P450 1A2 = biological target: T1, Cytochrome P450 1A2 (Homo sapiens, UniProt P05177); experiment: Inhibition of CYP1A2 (unknown origin); format: ADME
T1 sequence (P05177 whole entry): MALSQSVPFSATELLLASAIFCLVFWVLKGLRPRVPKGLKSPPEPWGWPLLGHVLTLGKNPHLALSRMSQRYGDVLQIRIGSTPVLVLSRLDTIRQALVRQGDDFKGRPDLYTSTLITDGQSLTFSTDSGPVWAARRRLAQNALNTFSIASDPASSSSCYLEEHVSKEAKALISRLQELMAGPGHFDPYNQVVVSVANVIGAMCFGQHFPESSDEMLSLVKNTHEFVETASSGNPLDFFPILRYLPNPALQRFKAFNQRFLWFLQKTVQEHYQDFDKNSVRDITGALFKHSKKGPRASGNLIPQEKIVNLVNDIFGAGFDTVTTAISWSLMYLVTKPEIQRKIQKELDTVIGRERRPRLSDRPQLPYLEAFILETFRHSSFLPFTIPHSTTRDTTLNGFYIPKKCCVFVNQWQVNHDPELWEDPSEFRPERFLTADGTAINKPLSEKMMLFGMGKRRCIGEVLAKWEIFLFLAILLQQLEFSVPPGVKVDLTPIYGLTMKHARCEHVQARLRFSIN

Rattus norvegicus [1] = experiment: Antiarthritic activity in Lewis rat model of Complete Freund's adjuvant-induced arthritis assessed as effective dose causing reduction in paw swelling administered orally once daily for 21 days after CFA injection and measured weekly three times upto day 21 by water displacement plethysmometer; format: functional; conditions: po, 504 h, time 21 day
Outline: (§1)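 Male Lewis rats, 200−225 g, n = 8 per group. Immunized at the tail base with 100 μL of 10 mg/mL ground Mycobacterium butyricum in incomplete Freund's adjuvant. Oral dosing once daily in PEG300 vehicle from the day of immunization for 21 days, at 0.03, 0.1 or 1.0 mg/kg. Dexamethasone 0.1 mg/kg PO QD as positive control. Paw volume by water displacement plethysmometry, day 7 to day 21.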

[2] = Oral bioavailability in dog at 0.1 mg/kg; format: ADME, organism-based, Canis lupus familiaris; conditions: in vivo
[3] = Ratio of plasma concentration in Lewis rat at 1 mg/kg, po measured at 4 hrs to plasma concentration in Lewis rat at 1 mg/kg, po measured at 24 hrs; format: ADME, organism-based; conditions: in vivo
[4] = Oral bioavailability in rat at 1 mg/kg; format: ADME, organism-based; conditions: in vivo
[5] = Tmax in mouse at 5 mg/kg, po or 2 mg/kg, iv; format: ADME, organism-based; conditions: in vivo
[6] = Half-life in dog at 0.1 mg/kg, po or 0.1 mg/kg, iv; format: ADME, organism-based, Canis lupus familiaris; conditions: in vivo
[7] = AUC in rat at 1 mg/kg, po; format: ADME, organism-based; set-up: dose 1 mg/kg; conditions: in vivo
[8] = biological target: T2, Sphingosine 1-phosphate receptor 1 (Homo sapiens, UniProt P21453); experiment: Agonist activity at human S1P1 expressed in CHO cell membranes assessed as stimulation of [35S]-GTPgamma-S binding measured after 45 mins by liquid scintillation counting method; set-up: species or system Cell membrane
Outline: (§2)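 S1P1/CHO cell membranes at 3 μg protein/well with 3-fold compound dilutions. [35S]GTPγS 0.2 nM final, 45 min at room temperature. Filter-plate capture, water washes, scintillation counting. EC50 taken at 50% of each compound's own Ymax.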

Homo sapiens [9] = species: Homo sapiens; experiment: Inhibition of sodium channel (unknown origin) assessed as reduction in 1 and 4 Hz-induced channel current at 10 uM by patch clamp technique relative to control
[10] = biological target: Sphingosine 1-phosphate receptor 3 (Homo sapiens, UniProt Q99500); experiment: Agonist activity at human S1P3 expressed in CHO cell membranes assessed as stimulation of [35S]-GTPgamma-S binding measured after 45 mins by liquid scintillation counting method; set-up: species or system Cell membrane
[11] = Clearance in dog at 0.1 mg/kg, po or 0.1 mg/kg, iv; format: ADME, organism-based, Canis lupus familiaris; conditions: in vivo
[12] = AUC in cynomolgus monkey at 0.5 mg/kg, po; format: ADME, organism-based, Macaca fascicularis; set-up: dose 0.5 mg/kg; conditions: in vivo
[13] = Metabolic stability in mouse assessed as half-life; format: ADME
[14] = biological target: T2, Sphingosine 1-phosphate receptor 1; experiment: Binding affinity to human S1P1
[15] = Cmax in cynomolgus monkey at 0.5 mg/kg, po or 0.5 mg/kg, iv; format: ADME, organism-based, Macaca fascicularis; set-up: dose 0.5 mg/kg; conditions: in vivo
[16] = Protein binding in rat assessed as bound fraction; format: ADME; conditions: read-out: PB (converted)
Homo sapiens [17] = species: Homo sapiens; experiment: Inhibition of calcium channel (unknown origin) at 10 uM by patch clamp technique relative to control
[18] = Metabolic stability in rat assessed as half-life; format: ADME
[19] = biological target: T3, Nuclear receptor subfamily 1 group I member 2 (Homo sapiens, UniProt O75469); experiment: Transactivation of PXR (unknown origin); format: ADME
T3 sequence (O75469 whole entry): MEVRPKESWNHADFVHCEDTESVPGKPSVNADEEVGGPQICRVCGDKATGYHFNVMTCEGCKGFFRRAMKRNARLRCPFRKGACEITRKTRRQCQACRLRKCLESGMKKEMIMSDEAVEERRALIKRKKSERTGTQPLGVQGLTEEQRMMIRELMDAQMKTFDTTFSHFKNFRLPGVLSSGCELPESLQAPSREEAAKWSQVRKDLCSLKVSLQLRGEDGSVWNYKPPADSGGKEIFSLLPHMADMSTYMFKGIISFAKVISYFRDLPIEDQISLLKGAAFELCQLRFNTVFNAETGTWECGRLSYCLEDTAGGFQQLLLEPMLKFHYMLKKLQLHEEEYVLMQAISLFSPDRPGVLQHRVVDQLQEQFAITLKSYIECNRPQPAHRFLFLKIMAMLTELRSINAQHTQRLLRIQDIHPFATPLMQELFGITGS

[20] = Tmax in rat at 1 mg/kg, po or 1 mg/kg, iv; format: ADME, organism-based; conditions: in vivo
[21] = Protein binding in human assessed as bound fraction; format: ADME; conditions: read-out: PB (converted)
[22] = Half-life in mouse at 5 mg/kg, po or 2 mg/kg, iv; format: ADME, organism-based; conditions: in vivo
Cytochrome P450 2C19 = Cytochrome P450 2C19 (Homo sapiens, UniProt P33261); experiment: Inhibition of CYP2C19 (unknown origin); format: ADME
[23] = biological target: Sphingosine 1-phosphate receptor 1 (Rattus norvegicus, UniProt P48303); experiment: Agonist activity at rat S1P1 expressed in CHO cell membranes assessed as stimulation of [35S]-GTPgamma-S binding measured after 45 mins by liquid scintillation counting method; set-up: species or system Cell membrane; outline: as §2
[24] = Permeability of compound at pH 5.5 by PAMPA; format: ADME; conditions: read-out: permeability
Cytochrome P450 2C9 = Cytochrome P450 2C9 (Homo sapiens, UniProt P11712); experiment: Inhibition of CYP2C9 (unknown origin); format: ADME
[25] = Protein binding in mouse assessed as bound fraction; format: ADME; conditions: read-out: PB (converted)
[26] = Metabolic stability in monkey assessed as half-life; format: ADME, Macaca mulatta; conditions: rhesus monkey
Cytochrome P450 3A4 = Cytochrome P450 3A4 (Homo sapiens, UniProt P08684); experiment: Inhibition of CYP3A4 (unknown origin) using 7-benzyloxy resorufin as substrate; format: ADME
[27] = Volume of distribution at steady state in rat at 1 mg/kg, po or 1 mg/kg, iv; format: ADME, organism-based; conditions: in vivo, read-out: Vdss
Rattus norvegicus [28] = experiment: Antiarthritic activity in Lewis rat model of Complete Freund's adjuvant-induced arthritis assessed as reduction in paw swelling administered orally once daily for 21 days after CFA injection and measured weekly three times upto day 21 by water displacement plethysmometer; format: functional, organism-based; conditions: 504 h; outline: as §1

T2 sequence (P21453 whole entry): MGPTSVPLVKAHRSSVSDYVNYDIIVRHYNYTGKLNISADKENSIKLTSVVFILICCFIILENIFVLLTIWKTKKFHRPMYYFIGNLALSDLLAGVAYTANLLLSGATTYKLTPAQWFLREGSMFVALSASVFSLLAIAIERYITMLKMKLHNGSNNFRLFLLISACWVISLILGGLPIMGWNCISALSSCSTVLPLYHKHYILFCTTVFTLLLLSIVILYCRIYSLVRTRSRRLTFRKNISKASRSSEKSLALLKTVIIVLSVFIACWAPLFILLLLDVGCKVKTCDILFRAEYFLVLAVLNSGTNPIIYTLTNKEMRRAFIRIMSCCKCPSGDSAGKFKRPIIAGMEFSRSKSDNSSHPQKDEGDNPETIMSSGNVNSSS
Sequence of Sphingosine 1-phosphate receptor 1 (Rattus norvegicus, UniProt P48303) (P48303 whole entry): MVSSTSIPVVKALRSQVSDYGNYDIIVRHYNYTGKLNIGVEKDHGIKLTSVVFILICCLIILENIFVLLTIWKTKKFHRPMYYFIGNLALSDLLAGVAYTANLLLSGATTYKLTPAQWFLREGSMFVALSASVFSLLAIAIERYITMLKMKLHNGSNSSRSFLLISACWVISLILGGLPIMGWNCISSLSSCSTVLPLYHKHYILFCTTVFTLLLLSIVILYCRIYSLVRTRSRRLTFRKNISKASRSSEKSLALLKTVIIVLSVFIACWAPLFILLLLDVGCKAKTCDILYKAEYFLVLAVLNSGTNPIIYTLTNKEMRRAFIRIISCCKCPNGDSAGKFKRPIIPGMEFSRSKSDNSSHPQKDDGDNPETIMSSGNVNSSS
Sequence of Cytochrome P450 2C19 (P33261 whole entry): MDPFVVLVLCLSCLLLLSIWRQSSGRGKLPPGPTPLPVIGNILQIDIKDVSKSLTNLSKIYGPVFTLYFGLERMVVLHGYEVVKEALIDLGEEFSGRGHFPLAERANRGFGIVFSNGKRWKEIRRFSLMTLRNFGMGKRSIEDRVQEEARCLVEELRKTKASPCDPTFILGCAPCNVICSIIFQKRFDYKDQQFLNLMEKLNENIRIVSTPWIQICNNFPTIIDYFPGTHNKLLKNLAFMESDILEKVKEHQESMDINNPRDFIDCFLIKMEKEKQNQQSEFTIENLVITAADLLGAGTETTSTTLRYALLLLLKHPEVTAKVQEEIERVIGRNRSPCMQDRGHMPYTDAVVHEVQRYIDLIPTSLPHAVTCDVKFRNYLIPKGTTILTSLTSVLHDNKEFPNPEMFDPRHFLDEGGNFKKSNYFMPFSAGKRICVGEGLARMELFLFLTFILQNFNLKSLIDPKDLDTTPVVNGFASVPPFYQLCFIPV
Sequence of Cytochrome P450 3A4 (P08684 whole entry): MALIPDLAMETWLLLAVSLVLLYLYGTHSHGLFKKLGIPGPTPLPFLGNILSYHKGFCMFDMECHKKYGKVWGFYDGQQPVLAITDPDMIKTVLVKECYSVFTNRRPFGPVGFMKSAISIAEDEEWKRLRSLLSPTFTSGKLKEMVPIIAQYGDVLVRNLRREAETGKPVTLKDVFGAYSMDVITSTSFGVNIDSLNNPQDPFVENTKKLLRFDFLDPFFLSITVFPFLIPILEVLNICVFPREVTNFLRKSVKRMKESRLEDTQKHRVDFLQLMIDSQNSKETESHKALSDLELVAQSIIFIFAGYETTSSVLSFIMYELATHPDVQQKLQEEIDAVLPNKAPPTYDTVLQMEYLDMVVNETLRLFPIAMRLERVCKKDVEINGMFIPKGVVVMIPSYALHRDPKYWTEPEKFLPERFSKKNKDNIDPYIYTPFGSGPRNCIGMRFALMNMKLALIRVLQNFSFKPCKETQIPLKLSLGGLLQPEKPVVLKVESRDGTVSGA
Sequence of Sphingosine 1-phosphate receptor 3 (Q99500 whole entry): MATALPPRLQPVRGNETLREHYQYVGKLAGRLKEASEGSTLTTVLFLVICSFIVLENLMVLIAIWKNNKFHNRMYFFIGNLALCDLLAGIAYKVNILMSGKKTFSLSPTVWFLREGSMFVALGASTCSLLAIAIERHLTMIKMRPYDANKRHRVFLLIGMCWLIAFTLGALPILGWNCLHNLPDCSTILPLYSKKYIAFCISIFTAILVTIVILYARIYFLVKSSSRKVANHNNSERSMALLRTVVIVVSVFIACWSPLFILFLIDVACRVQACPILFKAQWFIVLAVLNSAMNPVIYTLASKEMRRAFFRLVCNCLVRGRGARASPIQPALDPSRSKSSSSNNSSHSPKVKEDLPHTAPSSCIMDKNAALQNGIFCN
Sequence of Cytochrome P450 2C9 (P11712 whole entry): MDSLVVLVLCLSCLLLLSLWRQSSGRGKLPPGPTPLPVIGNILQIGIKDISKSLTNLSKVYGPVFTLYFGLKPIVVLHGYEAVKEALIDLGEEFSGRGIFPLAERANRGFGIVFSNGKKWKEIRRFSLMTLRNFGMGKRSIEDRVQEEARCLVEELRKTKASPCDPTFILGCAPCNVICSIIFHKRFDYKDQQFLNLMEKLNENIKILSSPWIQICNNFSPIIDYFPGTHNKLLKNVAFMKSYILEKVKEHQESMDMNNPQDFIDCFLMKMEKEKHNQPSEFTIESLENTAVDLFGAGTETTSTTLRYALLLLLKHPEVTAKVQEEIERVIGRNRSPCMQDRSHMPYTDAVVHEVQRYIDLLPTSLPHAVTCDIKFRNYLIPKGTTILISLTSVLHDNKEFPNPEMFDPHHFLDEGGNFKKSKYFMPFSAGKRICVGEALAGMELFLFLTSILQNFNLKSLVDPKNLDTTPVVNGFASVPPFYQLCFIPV

O=C(O)C1CN(Cc2ccc3c(c2)CCc2c-3noc2-c2onc(-c3ccccc3)c2C(F)(F)F)C1
IC50 (Cytochrome P450 1A2): > 40000 nM | ED50 (Rattus norvegicus [1]): 0.09 mg/kg | bioavailability [2]: 95% | Ratio [3]: 4 | bioavailability [4]: 43% | Tmax [5]: 3 h | half-life [6]: 23.1 h | AUC [7]: 1.5 µM·h | EC50 [8]: 0.59 nM | inhibition (Homo sapiens [9]): 12% | EC50 [10]: 4400 nM | clearance [11]: 1.4 mL/min/kg | AUC [12]: 3.4 µM·h | half-life [13]: > 2 h | IC50 [14]: 0.38 nM | Cmax [15]: 410 nM | fraction unbound [16]: 0.004 | inhibition (Homo sapiens [17]): 11% | half-life [18]: > 2 h | EC50 [19]: > 50000 nM | Tmax [20]: 4 h | fraction unbound [21]: 0.004 | half-life [22]: 15 h | IC50 (Cytochrome P450 2C19): > 40000 nM | EC50 [23]: 0.31 nM | Papp [24]: 26 ×10⁻⁶ cm/s | IC50 (Cytochrome P450 2C9): > 40000 nM | fraction unbound [25]: 0.007 | half-life [26]: > 2 h | IC50 (Cytochrome P450 3A4): > 40000 nM | Vd [27]: 4.8 L/kg | EC50 (Rattus norvegicus [28]): 24 nM

— ChEMBL document CHEMBL4680083, “Identification of Tricyclic Agonists of Sphingosine-1-phosphate Receptor 1 (S1P) Employing Ligand-Based Drug Design” (J Med Chem, 2016)
